{"source": "ChEMBL document CHEMBL3259728", "about": "“Design, synthesis and biological evaluation of some novel substituted quinazolines as antitumor agents” (2014)", "assay_type_in_all_cases": "functional", "key": {"[1]": {"test": "Growth inhibition of human HOP92 cells assessed as cell growth at 10^-4 M after 48 hrs by SRB assay", "details": "HOP-92, 48 h, read-out: Activity"}, "RPMI-8226": {"test_system": "RPMI-8226", "test": "Growth inhibition of human RPMI8226 cells assessed as cell growth at 10^-7 M after 48 hrs by SRB assay", "details": "RPMI-8226, 48 h, read-out: Activity"}, "[2]": {"test": "Growth inhibition of human UACC62 cells assessed as cell growth at 10^-7 M after 48 hrs by SRB assay", "details": "UACC-62, 48 h, read-out: Activity"}, "K562": {"test_system": "K562", "test": "Growth inhibition of human K562 cells assessed as cell growth at 10^-4 M after 48 hrs by SRB assay", "details": "K562, 48 h, read-out: Activity"}, "[3]": {"test": "Growth inhibition of human EKVX cells assessed as cell growth at 10^-5 M after 48 hrs by SRB assay", "details": "read-out: Activity"}, "[4]": {"test": "Growth inhibition of human OVCAR4 cells assessed as cell growth at 10^-7 M after 48 hrs by SRB assay", "details": "OVCAR-4, 48 h, read-out: Activity"}, "[5]": {"test": "Growth inhibition of human UO31 cells assessed as cell growth at 10^-4 M after 48 hrs by SRB assay", "details": "UO-31, 48 h, read-out: Activity"}, "[6]": {"test": "Growth inhibition of human SF295 cells assessed as cell growth at 10^-6 M after 48 hrs by SRB assay", "details": "SF-295, 48 h, read-out: Activity"}, "NCI-H226": {"test_system": "NCI-H226", "test": "Growth inhibition of human NCI-H226 cells assessed as cell growth at 10^-5 M after 48 hrs by SRB assay", "details": "NCI-H226, 48 h, read-out: Activity"}, "[7]": {"test": "Cytotoxicity against human Hs578T cells after 48 hrs by SRB assay", "details": "Hs-578T", "outline": "(§1)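 NCI 60-cell-line panel of human tumour lines from nine cancer types. Continuous 48 h exposure at five 10-fold dilutions from 10^-4 to 10^-8 M, with 5-FU as positive control. SRB protein stain read spectrophotometrically at time zero, untreated control and each concentration. GI50, TGI and LC50 were derived from the [(Ti−Tz)/(C−Tz)]×100 growth relations, and out-of-range values are given as > or < the tested limits.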"}, "[8]": {"test": "Growth inhibition of human EKVX cells assessed as cell growth at 10^-8 M after 48 hrs by SRB assay", "details": "read-out: Activity"}, "786-0": {"test_system": "786-0", "test": "Growth inhibition of human 786-0 cells assessed as cell growth at 10^-6 M after 48 hrs by SRB assay", "details": "786-0, 48 h, read-out: Activity", "outline": "(§2)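 Five-dose NCI panel protocol. Each dose (10^-4 to 10^-8 M, 10-fold steps) was given as 48 h continuous exposure, and protein was measured by SRB staining. Percentage growth at each level is [(Ti−Tz)/(C−Tz)]×100, where Tz is time-zero absorbance and C is untreated control.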"}, "COLO 205": {"test_system": "COLO 205", "test": "Growth inhibition of human COLO205 cells assessed as cell growth at 10^-7 M after 48 hrs by SRB assay", "details": "COLO 205, 48 h, read-out: Activity", "outline": "as §2"}, "SN12C": {"test_system": "SN12C", "test": "Growth inhibition of human SN12C cells assessed as cell growth at 10^-5 M after 48 hrs by SRB assay", "details": "read-out: Activity"}, "[9]": {"test": "Growth inhibition of human Hs578T cells assessed as cell growth at 10^-7 M after 48 hrs by SRB assay", "details": "Hs-578T, read-out: Activity"}, "[10]": {"test": "Growth inhibition of human UO31 cells assessed as cell growth at 10^-7 M after 48 hrs by SRB assay", "details": "UO-31, 48 h, read-out: Activity"}, "HCT-116 [11]": {"test_system": "HCT-116", "test": "Growth inhibition of human HCT116 cells assessed as cell growth at 10^-8 M after 48 hrs by SRB assay", "details": "HCT-116, 48 h, read-out: Activity"}, "[12]": {"test": "Growth inhibition of human UACC257 cells assessed as cell growth at 10^-6 M after 48 hrs by SRB assay", "details": "UACC-257, 48 h, read-out: Activity"}, "KM12 [13]": {"test_system": "KM12", "test": "Growth inhibition of human KM12 cells assessed as cell growth at 10^-7 M after 48 hrs by SRB assay", "details": "KM12, 48 h, read-out: Activity"}, "SK-MEL-5": {"test_system": "SK-MEL-5", "test": "Growth inhibition of human SK-MEL-5 cells assessed as cell growth at 10^-5 M after 48 hrs by SRB assay", "details": "SK-MEL-5, 48 h, read-out: Activity"}, "MDA-MB-435": {"test_system": "MDA-MB-435", "test": "Growth inhibition of human MDA-MB-435 cells assessed as cell growth at 10^-7 M after 48 hrs by SRB assay", "details": "MDA-MB-435, 48 h, read-out: Activity"}, "HCT-116 [14]": {"test_system": "HCT-116", "test": "Growth inhibition of human HCT116 cells assessed as cell growth at 10^-6 M after 48 hrs by SRB assay", "details": "HCT-116, 48 h, read-out: Activity"}, "[15]": {"test": "Growth inhibition of human HOP92 cells assessed as cell growth at 10^-7 M after 48 hrs by SRB assay", "details": "HOP-92, 48 h, read-out: Activity"}, "KM12 [16]": {"test_system": "KM12", "test": "Growth inhibition of human KM12 cells assessed as cell growth at 10^-8 M after 48 hrs by SRB assay", "details": "KM12, 48 h, read-out: Activity"}, "[17]": {"test": "Growth inhibition of human OVCAR8 cells assessed as cell growth at 10^-4 M after 48 hrs by SRB assay", "details": "OVCAR-8, 48 h, read-out: Activity"}, "MCF7": {"test_system": "MCF7", "test": "Growth inhibition of human MCF7 cells assessed as cell growth at 10^-7 M after 48 hrs by SRB assay", "details": "MCF7, 48 h, read-out: Activity"}, "[18]": {"test": "Growth inhibition of human OVCAR5 cells assessed as cell growth at 10^-8 M after 48 hrs by SRB assay", "details": "OVCAR-5, 48 h, read-out: Activity"}, "NCI-H322M": {"test_system": "NCI-H322M", "test": "Growth inhibition of human NCI-H322M cells assessed as cell growth at 10^-5 M after 48 hrs by SRB assay", "details": "read-out: Activity"}, "MOLT-4": {"test_system": "MOLT-4", "test": "Cytotoxicity against human MOLT4 cells after 48 hrs by SRB assay", "details": "MOLT-4, 48 h", "outline": "as §1"}, "NCI-H460": {"test_system": "NCI-H460", "test": "Growth inhibition of human NCI-H460 cells assessed as cell growth at 10^-6 M after 48 hrs by SRB assay", "details": "NCI-H460, 48 h, read-out: Activity"}, "HCC 2998": {"test_system": "HCC 2998", "test": "Cytotoxicity against human HCC2998 cells after 48 hrs by SRB assay", "details": "HCC 2998, 48 h", "outline": "as §1"}, "[19]": {"test": "Growth inhibition of human Hs578T cells assessed as cell growth at 10^-6 M after 48 hrs by SRB assay", "details": "Hs-578T, read-out: Activity"}, "KM12 [20]": {"test_system": "KM12", "test": "Growth inhibition of human KM12 cells assessed as cell growth at 10^-6 M after 48 hrs by SRB assay", "details": "KM12, 48 h, read-out: Activity"}, "[21]": {"details": "read-out: LC50 (the source's name)"}, "[22]": {"details": "read-out: pLC50 (the source's name) (converted)"}}, "data": [{"smiles": "Cc1ccc(-c2nc3ccc(Cl)cc3c(=O)n2/N=C/c2ccccc2)cc1", "values": [{"measurement": "growth at 100 µM", "setting": "[1]", "value": 15, "unit": "%"}, {"measurement": "growth at 0.1 µM", "setting": "RPMI-8226", "value": 94, "unit": "%"}, {"measurement": "growth at 0.1 µM", "setting": "[2]", "value": 88, "unit": "%"}, {"measurement": "growth at 100 µM", "setting": "K562", "value": 59, "unit": "%"}, {"measurement": "growth at 10 µM", "setting": "[3]", "value": 34, "unit": "%"}, {"measurement": "growth at 0.1 µM", "setting": "[4]", "value": 96, "unit": "%"}, {"measurement": "growth at 100 µM", "setting": "[5]", "value": 39, "unit": "%"}, {"measurement": "growth at 1 µM", "setting": "[6]", "value": 80, "unit": "%"}, {"measurement": "growth at 10 µM", "setting": "NCI-H226", "value": 38, "unit": "%"}, {"measurement": "GI50", "setting": "[7]; read-out: GI50", "value": 2620, "unit": "nM"}, {"measurement": "LC50 (concentration giving 50% net cell kill)", "setting": "[7]; read-out: LC50", "value": "> 100", "unit": "µM"}, {"measurement": "TGI", "setting": "[7]; read-out: TGI", "value": 17.2, "unit": "µM"}, {"measurement": "GI50", "setting": "[7]; read-out: pGI50 (converted)", "value": 2630, "unit": "nM"}, {"measurement": "LC50 (concentration giving 50% net cell kill)", "setting": "[7]; read-out: pLC50 (converted)", "value": "> 100", "unit": "µM"}, {"measurement": "TGI", "setting": "[7]; read-out: pTGI (converted)", "value": 17.4, "unit": "µM"}, {"measurement": "growth at 0.01 µM", "setting": "[8]", "value": 92, "unit": "%"}, {"measurement": "growth at 1 µM", "setting": "786-0", "value": 90, "unit": "%"}, {"measurement": "growth at 0.1 µM", "setting": "COLO 205", "value": 116, "unit": "%"}, {"measurement": "growth at 10 µM", "setting": "SN12C", "value": 51, "unit": "%"}, {"measurement": "growth at 0.1 µM", "setting": "[9]", "value": 90, "unit": "%"}, {"measurement": "growth at 0.1 µM", "setting": "[10]", "value": 60, "unit": "%"}, {"measurement": "growth at 0.01 µM", "setting": "HCT-116 [11]", "value": 100, "unit": "%"}, {"measurement": "growth at 1 µM", "setting": "[12]", "value": 97, "unit": "%"}, {"measurement": "growth at 0.1 µM", "setting": "KM12 [13]", "value": 97, "unit": "%"}, {"measurement": "growth at 10 µM", "setting": "SK-MEL-5", "value": 57, "unit": "%"}, {"measurement": "growth at 0.1 µM", "setting": "MDA-MB-435", "value": 86, "unit": "%"}, {"measurement": "growth at 1 µM", "setting": "HCT-116 [14]", "value": 87, "unit": "%"}, {"measurement": "growth at 0.1 µM", "setting": "[15]", "value": 89, "unit": "%"}, {"measurement": "growth at 0.01 µM", "setting": "KM12 [16]", "value": 95, "unit": "%"}, {"measurement": "growth at 100 µM", "setting": "[17]", "value": 27, "unit": "%"}, {"measurement": "growth at 0.1 µM", "setting": "MCF7", "value": 90, "unit": "%"}, {"measurement": "growth at 0.01 µM", "setting": "[18]", "value": 96, "unit": "%"}, {"measurement": "growth at 10 µM", "setting": "NCI-H322M", "value": 52, "unit": "%"}, {"measurement": "GI50", "setting": "MOLT-4; read-out: GI50", "value": "> 100", "unit": "µM"}, {"measurement": "CC50", "setting": "MOLT-4; [21]", "value": "> 100", "unit": "µM"}, {"measurement": "TGI", "setting": "MOLT-4; read-out: TGI", "value": "> 100", "unit": "µM"}, {"measurement": "GI50", "setting": "MOLT-4; read-out: pGI50 (converted)", "value": "> 100", "unit": "µM"}, {"measurement": "CC50", "setting": "MOLT-4; [22]", "value": "> 100", "unit": "µM"}, {"measurement": "TGI", "setting": "MOLT-4; read-out: pTGI", "value": "> 100", "unit": "µM"}, {"measurement": "growth at 1 µM", "setting": "NCI-H460", "value": 85, "unit": "%"}, {"measurement": "GI50", "setting": "HCC 2998; read-out: GI50", "value": "> 100", "unit": "µM"}, {"measurement": "CC50", "setting": "HCC 2998; [21]", "value": "> 100", "unit": "µM"}, {"measurement": "TGI", "setting": "HCC 2998; read-out: TGI", "value": "> 100", "unit": "µM"}, {"measurement": "GI50", "setting": "HCC 2998; read-out: pGI50 (converted)", "value": "> 100", "unit": "µM"}, {"measurement": "CC50", "setting": "HCC 2998; [22]", "value": "> 100", "unit": "µM"}, {"measurement": "TGI", "setting": "HCC 2998; read-out: pTGI", "value": "> 100", "unit": "µM"}, {"measurement": "growth at 1 µM", "setting": "[19]", "value": 84, "unit": "%"}, {"measurement": "growth at 1 µM", "setting": "KM12 [20]", "value": 91, "unit": "%"}]}]}
